Screening results from PubChem BioAssay.
Hits are enriched below; roughly 2.4% of the tested compounds scored in any of these assays.
TCR CD3 inh – human TCR-CD3 binding inhibition; TAMRA-labeled TCR probe fluorescence, biochemical; AID 651800; inhibition, % at 9.4 µM; actives 0.37% (n = 360,000); in the data active = inhibition above about 19%;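 also: recombinant mutant TCR 2C K166C tagged with TAMRA read by polarization; 0% = receptor in buffer alone and 100% = receptor with positive control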
TDP2 inh – blocks human TDP2 phosphodiesterase activity; O95551; recombinant TDP2, T5PNP hydrolysis, p-nitrophenol absorbance 415 nm; inhibition, % at 12.8 µM; actives 0.34% (n = 370,000); AID 720702;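 active = inhibition above the mean of all tested compounds plus 3 SD, set per campaign, cut at about 25% in these data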;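 also: 0% = DMSO with enzyme and 100% = buffer with substrate but no TDP2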
Target sequence (O95551 whole entry, looked up): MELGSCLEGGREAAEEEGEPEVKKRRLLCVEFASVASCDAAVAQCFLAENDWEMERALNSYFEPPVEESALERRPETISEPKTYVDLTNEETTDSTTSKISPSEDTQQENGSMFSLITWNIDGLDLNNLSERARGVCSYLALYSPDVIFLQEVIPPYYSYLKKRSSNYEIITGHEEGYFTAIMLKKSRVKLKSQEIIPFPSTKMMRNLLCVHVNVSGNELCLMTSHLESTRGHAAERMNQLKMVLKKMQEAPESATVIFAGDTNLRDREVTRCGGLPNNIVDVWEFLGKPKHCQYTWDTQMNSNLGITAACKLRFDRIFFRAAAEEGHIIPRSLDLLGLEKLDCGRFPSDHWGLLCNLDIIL
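test system = human TDP2 enzyme | input = TDP2 enzyme at 120 nM final | medium = 50 mM Tris-HCl pH 7.5 with Mg2+, KCl, DTT, BSA | also added = T5PNP substrate, 5 mM | times = 2 h at 37 °C | technique = epi absorbance | benchmarks = high control without enzyme, low control DMSO plus TDP2 | replication = each compound tested once, singlicate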
GSTO1 counter – GSTO1 inhibition, counter-screen for RBBP9 inhibitors | P78417 | recombinant GSTO1, activity-based probe fluorescence polarization | inhibition, % at 5.96 µM | actives 1.1% (n = 300,000) | AID 1974;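 active = inhibition above the campaign mean inhibition plus 3 SD, cut at about 35% in these data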;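 also: 0% = GSTO1-1 with DMSO and 100% = wells lacking GSTO1-1 enzyme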
Target sequence (P78417 whole entry, looked up): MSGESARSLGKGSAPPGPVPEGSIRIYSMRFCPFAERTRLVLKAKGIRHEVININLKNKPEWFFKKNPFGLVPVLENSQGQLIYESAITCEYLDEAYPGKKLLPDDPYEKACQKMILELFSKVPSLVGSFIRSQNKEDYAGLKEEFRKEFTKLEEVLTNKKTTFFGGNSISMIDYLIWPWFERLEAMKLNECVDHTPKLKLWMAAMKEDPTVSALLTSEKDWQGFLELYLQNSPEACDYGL
PAD4 FP inh – blocks human protein arginine deiminase 4 | Q9UM07 | recombinant PAD4, RCA probe fluorescence polarization | inhibition, % at 6.36 µM | actives 0.41% (n = 330,000) | AID 485272;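 active = percent inhibition above a cutoff equal to the mean of all tested compounds plus 3 SD, cut at about 15% in these data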;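 also: 0% = PAD4 with RCA probe and DMSO and 100% = probe without PAD4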
Apaf-1 inh – human Apaf-1 inhibition. reconstituted apoptosome caspase-3 activity, DEVD-Rh110 fluorescence. inhibition, % at 20 µM. actives 0.71% (n = 330,000). AID 489030; active = inhibition of at least 40% at 20 µM;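 also: plate controls were DMSO wells for no effect and DEVD-CHO caspase inhibitor wells for full effect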
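Material: reconstituted apoptosome with Apaf-1, cytochrome c, caspase-9, procaspase-3, dATP; medium: pH 7.5 Hepes buffer with CHAPS, BSA, DTT; also added: cytochrome c and DEVD-Rh110 substrate; timing: 30 min plus 50 min, RT; signal: Rh110 fluorescence intensity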
SIAE inh – inhibitors of human sialic acid acetylesterase SIAE. Q9HAT2. SIAE FP-Rh probe binding, fluorescence polarization. inhibition, % at 9.66 µM. actives 0.69% (n = 370,000);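 active = inhibition above a cutoff: mean of compounds within the control limits plus 3 SD of those, cut at about 17% in these data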;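 also: 0% = plate median of compound wells and 100% = probe without SIAE protein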
TDP2 inh conf – confirmation of human TDP2 inhibitors | shares compounds with TDP2 inh | recombinant human TDP2, absorbance read-out | inhibition, % at 12.8 µM | actives 22% (n = 1,100) | AID 743263; in the data active = inhibition above about 25%;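 also: 0% = vehicle with enzyme and 100% = no enzyme buffer only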
SIAE inh conf – human SIAE inhibition, confirmation. shares compounds with SIAE inh. SIAE FP-Rh activity-based probe, fluorescence polarization. inhibition, % at 9.66 µM. actives 13% (n = 2,300). AID 1117263;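 active = mean inhibition of the replicates above the hit cutoff set in the primary screen, cut at about 17% in these data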;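 also: 0% = SIAE with DMSO and probe and 100% = probe without SIAE; inhibitors lower polarization as more probe stays unbound to SIAE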
Starred values were filed as active, the others as inactive; nt = no result given; ! = not active in a repeat.

SMILES	TCR CD3 inh	TDP2 inh	GSTO1 counter	PAD4 FP inh	Apaf-1 inh	SIAE inh	SIAE inh conf	others
CC(=O)c1ccc(NC(=O)c2ccc(NC(=O)c3ccco3)cc2)cc1	nt	nt	2.2	-1.8	5.3	nt	nt
O=C1/C(=C\c2ccc(O)c(O)c2)C(c2ccccc2)=NN1c1ccccc1	4.3	25.9*	nt	nt	nt	28.0*	10.6	TDP2 inh conf=6.4
CC1CN(Cc2csc(-c3ccc(Cl)cc3)n2)CC(C)O1 (stereo not given)	-0.9	6.1	2.0	2.8	1.0	-2.2	nt
Cc1ccc(C(=O)N/N=C/c2c(O)ccc3ccccc23)cn1	14.9	-12.1	20.6	-1.1	7.1	21.3*	2.6
COC(=O)c1ccc(Oc2nc3c(c(=O)n(C)c(=O)n3C)n2CCC(C)C)cc1	2.2	-3.5	9.1	1.0	17.3	28.2*	-3.4
Cc1nc2ccc(C(=O)OCc3nnc(-c4ccc(Br)cc4)o3)cc2nc1C	-4.2	13.2	7.0	-9.3	-2.9	-1.6	nt
Cc1ccc(S(=O)(=O)Nc2ccc(Nc3nccn4c(-c5ccc6ccccc6c5)cnc34)cc2)cc1	-5.4	0.4	nt	nt	nt	-7.8	nt
Oc1ccc(NCc2ccc(OCc3ccccc3)cc2)cc1	30.4*	34.2*	nt	nt	nt	29.5*	13.3	TDP2 inh conf=39.2*
O=C1C(Nc2ccc(O)cc2)=C/C(=N/S(=O)(=O)c2cccs2)c2ccccc21	-6.5	78.0*	nt	nt	nt	21.0*	5.5	TDP2 inh conf=77.8*
N#CCc1cnc2ccccc2n1	2.4	28.2*	35.7*	-1.4	nt	18.2*	-2.5	TDP2 inh conf=21.6
COc1ccc(C2C(=O)c3ccccc3C2=O)cc1	1.8	-1.4	-0.9	2.9	7.3	3.0	nt
O=[N+]([O-])c1ccccc1S(=O)NCc1c(Cl)cccc1Cl (stereo not given)	-4.0	-6.7	nt	nt	nt	-3.7	nt
O=C(NCCS(=O)(=O)N1CCN(Cc2ccccc2)CC1)c1ccccc1	-8.6	-2.9	1.3	-0.2	-0.2	4.5	nt
COc1ccc(Br)cc1CNc1ccc2[nH]c(=O)[nH]c2c1	-1.8	1.2	-9.6	-7.9	5.2	12.8	nt
O=C(NN1C(=O)C2C(C1=O)C1C=CC2C12CC2)c1cccc(Cl)c1 (stereo not given)	-2.0	-4.2	9.9	-1.5	-0.6	-4.6	nt
O=C(NCCCO)C(=O)NCC1OCCCN1S(=O)(=O)c1cccs1 (stereo not given)	5.4	-0.5	7.8	2.3	-2.9	2.7	nt
COc1ccc(/C=C/C(=O)OCC(=O)c2ccc3c(c2)NC(=O)CO3)c(OC)c1	-5.5	-8.3	-31.0	-4.4	-33.6	-10.0	nt
Cc1nc2ccc(C(=O)OCc3nnc(-c4ccccc4)o3)cc2nc1C	1.4	24.6*	nt	nt	5.3	2.8	nt	TDP2 inh conf=9.1
Cc1ccc(-n2ncc3c(N4CCN(c5ccccc5)CC4)ncnc32)c(C)c1	-1.0	2.2	4.2	0.0	24.8	17.8*	2.5
O=C(Nc1cccc(Oc2c(F)c(F)c(F)c(F)c2F)c1)N1C[C@@H]2C[C@@H](C1)c1cccc(=O)n1C2	4.4	6.2	0.3	1.4	13.0	-0.2	nt
CCOC(=O)C1CCN(C(=O)C(C)(C)NC(=O)Nc2ccc(Cl)cc2Cl)CC1	nt	-2.6	nt	nt	nt	4.0	nt
O=C1N=c2ccccc2=C1c1sc(=S)n(-c2ccc(O)cc2)c1O	3.0	6.6	8.9	-2.8	0.2	21.9*	6.0
COc1cc(NC(=O)CCCOc2ccc(Cl)cc2Cl)c(C(=O)O)cc1OC	-2.6	6.5	-1.5	0.2	-6.1	-1.2	nt
Nn1c(Nc2ccccc2)nc2ccccc21	-2.3	-2.3	2.3	-2.5	1.2	23.3*	-0.1
CSC1=NCCN1C(=O)Cc1ccc(Cl)cc1	-9.0	7.1	-3.6	3.2	4.3	3.3	nt
SMILES	TCR CD3 inh	TDP2 inh	GSTO1 counter	PAD4 FP inh	Apaf-1 inh	SIAE inh	SIAE inh conf	others
O=C(O)c1ccc2[nH]c3c(c2c1)CSCC3	nt	nt	17.0	0.8	-7.8	nt	nt
CCOC(=O)NNC(=O)CCn1c2c(c3ccccc31)CCCC2	-2.8	-5.4	5.1	-5.3	8.4	9.7	nt
Cn1cc([N+](=O)[O-])c(C(=O)N/N=C/c2ccncc2)n1	1.8	-15.8	-0.1	-6.5	-1.8	17.1*	3.0
COc1cccc(NC(=O)c2cccc(C(=O)Nc3cccc(OC)c3)n2)c1	-8.1	24.8*	1.7	-3.3	3.9	12.7	nt	TDP2 inh conf=-6.3
CC1(C)CC(=O)C(C=Nc2ccc3c(c2)OCO3)=C(O)C1	1.2	-9.2	-10.0	-1.2	-8.5	7.3	nt
Cc1ccc(C)c(NC(=S)NCc2ccc3c(c2)OCO3)c1	8.0	0.9	-1.5	4.2	10.8	18.0*	-2.4
Nc1c(C(=O)NCc2ccccc2)sc2nc(N3CCOCC3)c3c(c12)CCCC3	-3.2	4.6	6.8	0.0	19.8	19.0*	5.1
CC(C(=O)NCc1cccs1)n1cccc1 (stereo not given)	2.0	6.4	7.1	-4.2	1.5	20.2*	1.7
CCOc1ccc(C(=O)Nc2ccc(NC(=O)c3ccco3)c(Cl)c2)cc1Cl	3.3	8.9	-4.7	-1.6	7.9	10.2	nt
Cc1nc2c3ccccc3nc(NNC(=O)CCC(=O)N3CCC(C)CC3)n2n1	-4.3	28.7*	0.2	3.2	2.8	22.6*	2.6	TDP2 inh conf=6.9
O=C(Cc1csc(NC(=O)Nc2ccc(Cl)cc2)n1)NCc1ccccn1	2.6	11.7	-1.0	4.3	3.4	0.7	nt
COc1ccc(/C=N/NC(=O)c2nn(-c3ccc(C)c(C)c3)c(=O)c3ccccc23)cc1	4.2	-4.7	-3.7	10.9	13.8	-15.6	nt
Cc1c(NC(=O)CN2CC(C)OC(C)C2)c(=O)n(-c2ccccc2)n1C (stereo not given)	0.2	29.0*!	-7.3	5.6	-4.9	8.6	nt	TDP2 inh conf=16.8
CCNC(=S)N1CCc2cc(OC)c(OC)cc2C1COc1ccccc1OC (stereo not given)	-10.8	1.0	-10.0	-4.5	14.3	18.2*	2.2
O=C(c1ccc(Br)o1)N1CCC(Cc2ccccc2)CC1	7.2	0.7	1.7	-3.3	17.6	4.0	nt
COc1cc(C(=O)N2CCN(C3CCCCC3)CC2)cc(OC)c1OC	5.7	24.7*	-2.5	-1.2	2.1	18.5*	9.7	TDP2 inh conf=5.7
O=C(NN=Cc1cc(Br)c(O)c(Br)c1)c1ccccc1NS(=O)(=O)c1cccs1	11.6	-8.6	nt	-6.0	18.2	19.4*	9.5
COc1cccc(NC(=O)c2cccnn2)c1	-0.7	7.4	5.8	-1.7	1.2	3.1	nt
COc1ccc(NS(=O)(=O)c2cc(NC(=O)c3ccc(=O)[nH]c3)ccc2N2CCCC2)cc1	2.9	-7.0	-13.3	-2.7	19.0	22.9*	1.6
O=C(/C=C/c1cccc([N+](=O)[O-])c1)N1CCN(C(=O)c2ccco2)CC1	4.0	3.1	0.1	-0.2	0.1	1.2	nt
CCOC(=O)N1CCN(C2=C(NS(=O)(=O)c3ccc(C)cc3)C(=O)c3ccccc3C2=O)CC1	2.5	42.3*	29.7	-14.4	86.2*	19.9*	8.4	TDP2 inh conf=32.0*
